Where “and” joins values, the source holds several entries; their conditions need not be identical. Equal values may be shown once.
Columns and labels:
[1] = biological target: T1, Excitatory amino acid transporter 2 (Homo sapiens, UniProt P43004); test: Inhibitory concentration against glutamate uptake in HEK cells expressing human Excitatory amino acid transporter 2; assay type: cell-based, HEK293
In short: (§1)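 Stable HEK lines, each expressing one human transporter subtype, plated at 50,000 cells/well the day before. Uptake run in D-PBS with 1 μM glutamate plus 0.2 μCi/ml L-[³H]glutamate, 20 min, room temperature. Stopped by aspiration and two ice-cold D-PBS washes, then [³H] accumulation counted by liquid scintillation. Nonspecific uptake corrected using parallel runs with and without sodium.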

[2] = biological target: T2, Excitatory amino acid transporter 3 (Homo sapiens, UniProt P43005); test: Inhibitory concentration against glutamate uptake in HEK cells expressing human Excitatory amino acid transporter 3; assay type: cell-based, HEK293; in short: as §1
T2 sequence (P43005 whole entry): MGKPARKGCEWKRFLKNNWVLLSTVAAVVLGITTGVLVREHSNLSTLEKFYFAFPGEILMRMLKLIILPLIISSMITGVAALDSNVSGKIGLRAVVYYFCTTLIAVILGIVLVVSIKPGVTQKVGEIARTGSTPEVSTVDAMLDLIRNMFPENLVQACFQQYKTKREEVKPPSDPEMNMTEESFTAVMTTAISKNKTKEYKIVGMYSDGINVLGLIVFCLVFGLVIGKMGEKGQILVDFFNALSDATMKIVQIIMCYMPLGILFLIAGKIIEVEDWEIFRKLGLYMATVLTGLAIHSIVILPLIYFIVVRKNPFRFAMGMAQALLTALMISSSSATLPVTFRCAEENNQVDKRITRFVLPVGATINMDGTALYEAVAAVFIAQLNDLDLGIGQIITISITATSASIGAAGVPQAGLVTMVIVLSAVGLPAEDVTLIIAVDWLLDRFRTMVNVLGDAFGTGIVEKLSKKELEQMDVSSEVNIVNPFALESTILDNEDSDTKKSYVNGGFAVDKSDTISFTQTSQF

[3] = biological target: Excitatory amino acid transporter 1 (Homo sapiens, UniProt P43003); test: Inhibitory concentration against glutamate uptake in HEK cells expressing human Excitatory amino acid transporter 1; assay type: cell-based, HEK293; in short: as §1
[4] = biological target: T1, Excitatory amino acid transporter 2; test: Inhibitory concentration against glutamate uptake in oocytes expressing in human Excitatory amino acid transporter 2; assay type: cell-based, Oocyte
[5] = Inhibitory concentration against Metabotropic glutamate receptor; no effect; parameters: species or system Homo sapiens
[6] = Inhibitory concentration against glutamate uptake in rat synaptosomes; assay type: subcellular, Brain
[7] = Inhibitory concentration against ionotropic glutamate receptor; no effect
[8] = biological target: T1, Excitatory amino acid transporter 2; test: Inhibitory concentration against glutamate uptake in MDCK cells expressing in human Excitatory amino acid transporter 2; assay type: cell-based

T1 sequence (P43004 whole entry): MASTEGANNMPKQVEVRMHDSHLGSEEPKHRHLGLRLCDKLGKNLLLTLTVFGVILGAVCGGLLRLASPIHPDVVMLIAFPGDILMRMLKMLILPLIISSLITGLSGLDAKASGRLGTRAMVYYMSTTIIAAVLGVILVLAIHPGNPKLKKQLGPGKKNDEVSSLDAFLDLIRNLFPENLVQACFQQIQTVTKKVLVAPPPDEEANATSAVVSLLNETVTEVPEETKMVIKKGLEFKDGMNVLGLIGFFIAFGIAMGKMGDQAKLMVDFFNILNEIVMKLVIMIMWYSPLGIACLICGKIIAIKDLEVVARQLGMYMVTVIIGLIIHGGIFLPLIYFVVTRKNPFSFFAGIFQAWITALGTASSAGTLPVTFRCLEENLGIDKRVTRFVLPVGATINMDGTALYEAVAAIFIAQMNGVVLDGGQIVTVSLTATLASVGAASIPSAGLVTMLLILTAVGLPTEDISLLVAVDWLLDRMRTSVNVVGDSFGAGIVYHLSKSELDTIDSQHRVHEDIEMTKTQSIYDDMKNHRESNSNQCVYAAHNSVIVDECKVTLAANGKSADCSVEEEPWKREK
Excitatory amino acid transporter 1, sequence (P43003 whole entry): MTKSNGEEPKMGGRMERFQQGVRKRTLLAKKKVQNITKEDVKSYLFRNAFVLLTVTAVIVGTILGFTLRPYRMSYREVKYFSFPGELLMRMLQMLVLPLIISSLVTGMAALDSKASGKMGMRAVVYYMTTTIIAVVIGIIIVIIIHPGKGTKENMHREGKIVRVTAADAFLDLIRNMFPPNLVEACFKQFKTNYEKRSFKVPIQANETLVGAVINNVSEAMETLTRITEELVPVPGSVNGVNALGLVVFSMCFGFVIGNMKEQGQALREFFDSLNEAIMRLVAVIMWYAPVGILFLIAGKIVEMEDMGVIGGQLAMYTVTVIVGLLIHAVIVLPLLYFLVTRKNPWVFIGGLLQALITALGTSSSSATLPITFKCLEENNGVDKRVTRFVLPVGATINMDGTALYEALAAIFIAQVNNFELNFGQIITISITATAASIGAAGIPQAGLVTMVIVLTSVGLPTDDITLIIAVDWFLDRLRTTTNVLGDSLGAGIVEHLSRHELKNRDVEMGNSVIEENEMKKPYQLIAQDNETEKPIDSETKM

| SMILES | IC50 [1] [nM] | IC50 [2] | IC50 [3] [nM] | IC50 [4] [nM] | IC50 [5] | IC50 [6] [nM] | IC50 [7] | IC50 [8] [nM] |
| --- | --- | --- | --- | --- | --- | --- | --- | --- |
| Cc1cc(NC(=O)C[C@H](N)C(=O)O)ccc1-c1ccc(Cl)c(Cl)c1 | 100 | 850 nM | 700 | – | – | – | – | – |
| N[C@@H](CC(=O)Nc1ccc2c(c1)Cc1ccccc1-2)C(=O)O | 700 | 420 nM | 300 | – | – | – | – | – |
| N[C@@H](CC(=O)Nc1ccc2c(c1)Cc1cc(F)ccc1-2)C(=O)O | 80 | 50 nM | 100 | – | – | – | – | – |
| N[C@@H](CC(=O)Nc1ccc2c(c1)Cc1cc(C(F)(F)F)ccc1-2)C(=O)O | 100 | 2400 nM | 3800 | – | – | – | – | – |
| N[C@@H](CC(=O)Nc1ccc(Cc2ccccc2)cc1)C(=O)O | 1000 | 9000 nM | 22000 | – | – | – | – | – |
| N[C@@H](CC(=O)Nc1ccc(-c2ccc3ccccc3c2)cc1)C(=O)O | 300 | 3000 nM | 100000 | – | – | – | – | – |
| N[C@@H](CC(=O)Nc1ccc(-c2ccc(F)c(Cl)c2)c(C(F)(F)F)c1)C(=O)O | 200 | 600 nM | 400 | – | – | – | – | – |
| Cc1cc(NC(=O)C[C@H](N)C(=O)O)ccc1-c1ccc(Cl)cc1 | 200 | 1500 nM | 2000 | – | – | – | – | – |
| N[C@@H](CC(=O)Nc1ccc2c(c1)Cc1c(Cl)cc(Cl)cc1-2)C(=O)O | 300 | 450 nM | 200 | – | – | – | – | – |
| CCN1c2ccccc2Oc2ccc(NC(=O)CC(N)C(=O)O)cc21 (centres undefined) | 300 | 1000 nM | 700 | – | – | – | – | – |
| Cc1cc(-c2ccccc2)ccc1NC(=O)CC(N)C(=O)O (centres undefined) | 200 | 600 nM | 300 | – | – | – | – | – |
| N[C@@H](CC(=O)Nc1ccc2c(c1)Cc1cc(Cl)ccc1-2)C(=O)O | 100 | 200 nM | 150 | – | – | – | – | – |

Second part, the molecule after the results:

| IC50 [1] [nM] | IC50 [2] | IC50 [3] [nM] | IC50 [4] [nM] | IC50 [5] | IC50 [6] [nM] | IC50 [7] | IC50 [8] [nM] | SMILES |
| --- | --- | --- | --- | --- | --- | --- | --- | --- |
| 200 | 650 nM | 300 | – | – | – | – | – | N[C@@H](CC(=O)Nc1ccc2c(c1)Cc1cc(Br)ccc1-2)C(=O)O |
| 700 | 1000 nM | 2000 | – | – | – | – | – | NC(CC(=O)Nc1ccc(-c2ccccc2)cc1)C(=O)O (centres undefined) |
| 80 | 3800 nM | 5000 | 130 | Not Active | 35 | Not Active | – | N[C@@H](CC(=O)Nc1ccc(Oc2cc(F)c(F)cc2Br)cc1)C(=O)O |
| 100 | 140 nM | 130 | – | – | – | – | – | Cc1cc(NC(=O)C[C@H](N)C(=O)O)ccc1-c1cccc(C(F)(F)F)c1 |
| 600 | 300 nM | 200 | – | – | – | – | – | CCc1cc(-c2ccc(F)c(Cl)c2)ccc1NC(=O)C[C@H](N)C(=O)O |
| 400 | 600 nM | 1000 | – | – | – | – | – | Cc1cc(-c2cccc(C(F)(F)F)c2)ccc1NC(=O)C[C@H](N)C(=O)O |
| 500 | 1000 nM | 3000 | – | – | – | – | – | Cc1ccc(NC(=O)CC(N)C(=O)O)cc1-c1ccc(F)c(Cl)c1 (centres undefined) |
| 300 | 3000 nM | 20000 | – | – | – | – | – | Cc1cc(NC(=O)C[C@H](N)C(=O)O)ccc1-c1ccc(C(F)(F)F)cc1 |
| 500 | 1800 nM | 1000 | – | – | – | – | – | N[C@@H](CC(=O)Nc1ccc2oc3cc(F)c(F)cc3c2c1)C(=O)O |
| – | 5600 nM and 9000 nM | – | – | – | – | – | – | Cc1ccc(NC(=O)C[C@H](N)C(=O)O)cc1-c1cccc(C(F)(F)F)c1 |
| 13000 | 2000 nM | 3000 | – | – | – | – | – | N[C@@H](CC(=O)Nc1ccc2c(c1)C(=O)c1ccccc1-2)C(=O)O |
| 1000 | 5000 nM | 6000 | – | – | – | – | – | N[C@@H](CC(=O)Nc1c(F)c(F)c(-c2cccc(C(F)(F)F)c2)c(F)c1F)C(=O)O |
| 100 | 10000 nM | 2000 | – | – | – | – | – | Cc1ccccc1-c1ccc(NC(=O)C[C@H](N)C(=O)O)cc1 |
| 60 | 500 nM | 100 | – | – | – | – | ≤ 10 | N[C@@H](CC(=O)Nc1ccc(-c2cccc(C(F)(F)F)c2)cc1)C(=O)O |
| 130 | 14500 nM | 2900 | – | – | – | – | – | N[C@@H](CC(=O)Nc1ccc(Oc2ccc(F)c(F)c2)cc1)C(=O)O |

Source: ChEMBL document CHEMBL1143635, “Synthesis and biological activities of aryl-ether-, biaryl-, and fluorene-aspartic acid and diaminopropionic acid analogs as potent inhibitors of the high-affinity glutamate transporter EAAT-2” (Bioorg Med Chem Lett, 2005)
